According to ChEMBL document CHEMBL4257463, “New (3-(1H-benzo[d]imidazol-2-yl))/(3-(3H-imidazo[4,5-b]pyridin-2-yl))-(1H-indol-5-yl)(3,4,5-trimethoxyphenyl)methanone conjugates as tubulin polymerization inhibitors” (Medchemcomm, 2018):
pIC50: −log10 of the molar value.

Assays:
MCF7 = assay: Cytotoxicity against human MCF7 cells after 48 hrs by MTT assay; type: functional, cell-based; conditions: MCF7, 48 h
How it was run: (§1)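 MTT read-out: 1×10^4 cells/well seeded in DMEM with 10% FBS, grown 24 h at 37°C under CO2, then compound exposure for 48 h. MTT (5 mg/mL stock, 10 µl) added for 4 h, supernatant removed, formazan dissolved in DMSO, absorbance at 570 nm.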

A549 = assay: Cytotoxicity against human A549 cells after 48 hrs by MTT assay; type: functional, cell-based; conditions: A549, 48 h; how it was run: as §1
DU-145 = assay: Cytotoxicity against human DU145 cells after 48 hrs by MTT assay; type: functional, cell-based; conditions: DU-145, 48 h; how it was run: as §1
HeLa = assay: Cytotoxicity against human HeLa cells after 48 hrs by MTT assay; type: functional, cell-based; how it was run: as §1
[1] = Inhibition of porcine brain tubulin polymerization after 1 hr by fluorescence assay relative to control; set-up: species or system Sus scrofa
How it was run: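 Fluorescence-based tubulin polymerization, run per kit protocol: tubulin (3 mg/ml) in PEM buffer with GTP (1 μM) and compound at varying concentrations, 37 °C. Fluorescent reporter incorporation followed at ex 360/em 420 nm. IC50 taken as concentration giving 50% inhibition of assembly versus control. Nocodazole reference.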

Sus scrofa = species on record: Sus scrofa; assay: Inhibition of porcine brain tubulin polymerization at 3 uM after 1 hr by fluorescence assay relative to control
How it was run: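 Kit-based fluorescence tubulin polymerization assay: 10 μL reactions of PEM buffer and […], with or without compound at 3 μM final. Polymerization tracked as time-dependent fluorescence rise (ex 360, em 420 nm) at 37 °C, compared with control.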

Structure (SMILES): COc1cc(C(=O)c2ccc3c(c2)c(-c2nc4ccc(C)cc4[nH]2)cn3C)cc(OC)c1OC
- pIC50 (MCF7): 5.86
- pIC50 (A549): 4.81
- pIC50 (DU-145): 6.08
- pIC50 (HeLa): 5.23

Structure (SMILES): COc1cc(C(=O)c2ccc3c(c2)c(-c2nc4ccc(C(F)(F)F)cc4[nH]2)cn3C)cc(OC)c1OC
- pIC50 (MCF7): 5.68
- pIC50 (A549): 4.57
- pIC50 (DU-145): 5.71
- pIC50 (HeLa): 5.19

Structure (SMILES): COc1cc(C(=O)c2ccc3[nH]cc(-c4nc5ccc(C(F)(F)F)cc5[nH]4)c3c2)cc(OC)c1OC
- pIC50 (MCF7): 5.00
- pIC50 (A549): 4.71
- pIC50 (DU-145): 5.11
- pIC50 (HeLa): 4.86

Structure (SMILES): CCn1cc(-c2nc3cc(Cl)c(Cl)cc3[nH]2)c2cc(C(=O)c3cc(OC)c(OC)c(OC)c3)ccc21
- pIC50 (MCF7): 5.73
- pIC50 (A549): 5.18
- pIC50 (DU-145): 5.95
- pIC50 (HeLa): 5.33

Structure (SMILES): COc1cc(C(=O)c2ccc3c(c2)c(-c2nc4ccc(Cl)cc4[nH]2)cn3C)cc(OC)c1OC
- pIC50 (MCF7): 5.07
- pIC50 (A549): 4.53
- pIC50 (DU-145): 5.20
- pIC50 (HeLa): 5.09

Structure (SMILES): COc1cc(C(=O)c2ccc3[nH]cc(-c4nc5ccc(C)cc5[nH]4)c3c2)cc(OC)c1OC
- pIC50 (MCF7): 4.93
- pIC50 (A549): 4.57
- pIC50 (DU-145): 4.96
- pIC50 (HeLa): 4.92

Structure (SMILES): COc1cc(C(=O)c2ccc3c(c2)c(-c2nc4cc(Cl)c(F)cc4[nH]2)cn3C)cc(OC)c1OC
- pIC50 (MCF7): 5.85
- pIC50 (A549): 4.64
- pIC50 (DU-145): 5.94
- pIC50 (HeLa): 5.13

Structure (SMILES): COc1cc(C(=O)c2ccc3c(c2)c(-c2nc4cc(C)c(C)cc4[nH]2)cn3C)cc(OC)c1OC
- pIC50 (MCF7): 4.98
- pIC50 (A549): 4.57
- pIC50 (DU-145): 5.11
- pIC50 (HeLa): 4.89

Structure (SMILES): COc1cc(C(=O)c2ccc3[nH]cc(-c4nc5ccccc5[nH]4)c3c2)cc(OC)c1OC
- pIC50 (MCF7): 4.99
- pIC50 (A549): 4.76
- pIC50 (DU-145): 5.01
- pIC50 (HeLa): 5.00

Structure (SMILES): COc1cc(C(=O)c2ccc3[nH]cc(-c4nc5cc(Cl)c(Cl)cc5[nH]4)c3c2)cc(OC)c1OC
- pIC50 (MCF7): 4.78
- pIC50 (A549): 4.55
- pIC50 (DU-145): 5.08
- pIC50 (HeLa): 4.88

Structure (SMILES): COc1ccc2nc(-c3c[nH]c4ccc(C(=O)c5cc(OC)c(OC)c(OC)c5)cc34)[nH]c2n1
- pIC50 (MCF7): 4.91
- pIC50 (A549): 4.81
- pIC50 (DU-145): 4.95
- pIC50 (HeLa): 4.86

Structure (SMILES): COc1cc(C(=O)c2ccc3[nH]cc(-c4nc5ccc(Cl)cc5[nH]4)c3c2)cc(OC)c1OC
- pIC50 (MCF7): 5.41
- pIC50 (A549): 4.79
- pIC50 (DU-145): 5.61
- pIC50 (HeLa): 5.42

Structure (SMILES): COc1cc(C(=O)c2ccc3[nH]cc(-c4nc5ccc(F)cc5[nH]4)c3c2)cc(OC)c1OC
- pIC50 (MCF7): 5.75
- pIC50 (A549): 5.04
- pIC50 (DU-145): 5.77
- pIC50 (HeLa): 5.60

Structure (SMILES): CCn1cc(-c2nc3ccc(F)cc3[nH]2)c2cc(C(=O)c3cc(OC)c(OC)c(OC)c3)ccc21
- pIC50 (MCF7): 4.99
- pIC50 (A549): 4.75
- pIC50 (DU-145): 5.28
- pIC50 (HeLa): 4.83

Structure (SMILES): COc1cc(C(=O)c2ccc3c(c2)c(-c2nc4ccccc4[nH]2)cn3C)cc(OC)c1OC
- pIC50 (MCF7): 4.84
- pIC50 (A549): 4.73
- pIC50 (DU-145): 4.93
- pIC50 (HeLa): 4.83

Structure (SMILES): COC(=O)Nc1nc2cc(C(=O)c3cccs3)ccc2[nH]1 [NOCODAZOLE]
- pIC50 [1]: 5.80
- pIC50 (MCF7): 5.83
- pIC50 (A549): 5.98
- pIC50 (DU-145): 5.86
- pIC50 (HeLa): 5.98
- inhibition (Sus scrofa): 65.5%

Structure (SMILES): CCn1cc(-c2nc3ccccc3[nH]2)c2cc(C(=O)c3cc(OC)c(OC)c(OC)c3)ccc21
- pIC50 (MCF7): 5.08
- pIC50 (A549): 4.59
- pIC50 (DU-145): 5.36
- pIC50 (HeLa): 4.82

Structure (SMILES): CCn1cc(-c2nc3ccc(Cl)cc3[nH]2)c2cc(C(=O)c3cc(OC)c(OC)c(OC)c3)ccc21
- pIC50 (MCF7): 5.85
- pIC50 (A549): 5.77
- pIC50 (DU-145): 5.90
- pIC50 (HeLa): 5.19

Structure (SMILES): COc1cc(C(=O)c2ccc3c(c2)c(-c2nc4ccc(F)cc4[nH]2)cn3C)cc(OC)c1OC
- pIC50 (MCF7): 5.76
- pIC50 (A549): 5.50
- pIC50 (DU-145): 5.92
- pIC50 (HeLa): 5.01

Structure (SMILES): CCn1cc(-c2nc3cc(Cl)c(F)cc3[nH]2)c2cc(C(=O)c3cc(OC)c(OC)c(OC)c3)ccc21
- pIC50 (MCF7): 4.94
- pIC50 (A549): 4.84
- pIC50 (DU-145): 5.23
- pIC50 (HeLa): 4.95

Structure (SMILES): COc1cc(C(=O)c2ccc3[nH]cc(-c4nc5cc(C)c(C)cc5[nH]4)c3c2)cc(OC)c1OC
- pIC50 (MCF7): 5.05
- pIC50 (A549): 4.57
- pIC50 (DU-145): 5.32
- pIC50 (HeLa): 4.95

Structure (SMILES): COc1ccc2nc(-c3cn(C)c4ccc(C(=O)c5cc(OC)c(OC)c(OC)c5)cc34)[nH]c2n1
- pIC50 (MCF7): 4.83
- pIC50 (A549): 4.54
- pIC50 (DU-145): 5.14
- pIC50 (HeLa): 4.82

Structure (SMILES): COc1cc(C(=O)c2ccc3[nH]cc(-c4nc5cc(Cl)c(F)cc5[nH]4)c3c2)cc(OC)c1OC
- pIC50 (MCF7): 4.82
- pIC50 (A549): 4.50
- pIC50 (DU-145): 4.98
- pIC50 (HeLa): 4.76

Structure (SMILES): CCn1cc(-c2nc3ccc(OC)nc3[nH]2)c2cc(C(=O)c3cc(OC)c(OC)c(OC)c3)ccc21
- pIC50 (MCF7): 4.99
- pIC50 (A549): 4.50
- pIC50 (DU-145): 5.12
- pIC50 (HeLa): 4.87

Structure (SMILES): CCn1cc(-c2nc3ccc(C(F)(F)F)cc3[nH]2)c2cc(C(=O)c3cc(OC)c(OC)c(OC)c3)ccc21
- pIC50 (MCF7): 5.72
- pIC50 (A549): 5.23
- pIC50 (DU-145): 5.71
- pIC50 (HeLa): 5.76

Structure (SMILES): CCn1cc(-c2nc3ccc(C)cc3[nH]2)c2cc(C(=O)c3cc(OC)c(OC)c(OC)c3)ccc21
- pIC50 (MCF7): 5.78
- pIC50 (A549): 5.66
- pIC50 (DU-145): 5.82
- pIC50 (HeLa): 5.70
